Screens (PubChem BioAssay)
In the library only some 2.8% were active in any assay of this set; here they are far more common.
HTR2A ag: mouse Htr2a agonists via beta-arrestin recruitment, primary screen, cell-based, luminescence; CHO-K1 mHTR2A beta-arrestin complementation; percent of 30 µM serotonin response; 360,000 compounds, 0.66% hits; 5-hydroxytryptamine receptor 2A (Mus musculus), P35363; activation, % at 7.6 µM; AID 624169, 2012;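 active = activation above a run cutoff, the mean activation of all tested compounds plus 3 SD, cut at about 14% in these data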;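 note: 0% = plate median of compound wells and 100% = 30 µM serotonin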
MC4R barr agon: MC4R agonists recruiting beta-arrestin, primary screen, cell-based, luminescence, agonist arm of biased-ligand search; Melanocortin receptor 4 (Homo sapiens), P32245; U2OS MC4R beta-arrestin complementation; percent of melanotan II response, DMSO zero; activation, % at 8.9 µM; 360,000 compounds, 0.98% hits; AID 540308, 2011;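 active = activation above a per-plate cutoff, the mean activation of sample wells on that plate plus 3 SD, cut at about 8% in these data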
EBI2 antag: EBI2 receptor antagonists, beta-arrestin recruitment, primary screen, cell-based, luminescence, 7a,25-OHC stimulation, uHTS. G-protein coupled receptor 183 (Homo sapiens), P32249. 7a,25-OHC stimulated. inhibition, % at 5 µM. 360,000 compounds, 0.81% hits; in the data active = inhibition above about 38%;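 note: enzyme fragment complementation signal reports receptor beta-arrestin coupling in cells; 0% = agonist plus DMSO wells and 100% = wells without agonist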
Target sequence (P32249 whole entry, looked up, the tested form may be a part): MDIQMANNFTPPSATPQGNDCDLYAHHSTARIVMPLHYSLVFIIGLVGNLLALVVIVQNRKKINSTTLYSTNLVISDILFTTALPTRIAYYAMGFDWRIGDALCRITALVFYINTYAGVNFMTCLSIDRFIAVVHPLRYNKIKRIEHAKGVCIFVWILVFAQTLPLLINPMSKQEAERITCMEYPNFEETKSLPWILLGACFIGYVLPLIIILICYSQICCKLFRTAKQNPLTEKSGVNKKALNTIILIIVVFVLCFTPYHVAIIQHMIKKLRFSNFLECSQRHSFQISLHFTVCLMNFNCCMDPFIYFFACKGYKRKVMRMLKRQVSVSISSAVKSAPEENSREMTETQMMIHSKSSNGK
MC4R antag cAMP: MC4R antagonists of cAMP signaling, primary screen, cell-based, TR-FRET, antagonist arm of biased-ligand search | MC4R-expressing cells, MTII-stimulated cAMP, LANCE TR-FRET | Melanocortin receptor 4 (Homo sapiens), P32245 | AID 540295, 2011 | inhibition, % at 6.5 µM | 360,000 compounds, 0.48% hits;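 active = inhibition above its plate's cutoff, the mean of tested wells on that plate plus 3 SD, cut at about 29% in these data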;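 note: 0% = Melanotan II alone and 100% = Melanotan II plus saturating MCL0020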
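Test system: U2OS cells stably expressing human melanocortin 4 receptor (MC4R); also added: Melanotan II challenge; compound: 6.5 µM single dose; timing: 30-min compound preincubation, 1-h Melanotan II challenge, 1-h detection, room temperature; signal: Eu-cAMP/anti-cAMP TR-FRET, emission 671 nm; repeats: one well per compound, no replicates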
EBI2 conf: EBI2 antagonist hit retest, beta-arrestin, confirmation, cell-based, single concentration, luminescence, 7a,25-OHC stimulation | shares compounds with EBI2 antag | 7a,25-OHC antagonism | inhibition, % at 5 µM | 2,400 compounds, 29% hits | AID 651997, 2013;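 active = inhibition of at least 50%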
EBI2 ag: EBI2 agonist activity of antagonist hits, confirmation, counter-screen for EBI2 antagonist project, cell-based, single concentration, agonist mode, luminescence; shares compounds with EBI2 antag; 2,400 tested, under 10 active; EBI2-expressing cells, 60 min; 0% vehicle, 100% 7α,25-dihydroxycholesterol control; activation, % at 5 µM;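 active = activation of at least 50%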
bGal counter: E. coli beta-galactosidase enzyme inhibition, confirmation, counter-screen for EBI2 antagonist project, biochemical, luminescence, single concentration | shares compounds with EBI2 antag | purified beta-galactosidase, luminescent Galacton Star, 15 min | inhibition, % at 5 µM | 2,400 compounds, 1% hits;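 active = replicate-average signal at least 3 plate SD below neutral wells, shown as high inhibition, flagging enzyme-inhibiting false positives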;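 note: 0% = DMSO wells with enzyme and 100% = wells lacking enzyme; higher means stronger loss of beta-gal luminescence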
Numbers without * were called inactive; . = no result given.

SMILES	HTR2A ag	MC4R barr agon	EBI2 antag	MC4R antag cAMP	EBI2 conf	EBI2 ag	bGal counter
O=C(c1ccc2ccccc2c1)N1CCN(c2ccccc2)CC1	-5	-1	83*	14	68*	0	-10
COCCNC(=O)Cn1c(=O)oc2cc(S(=O)(=O)N3CC(C)CC(C)C3)ccc21 (configuration not stated)	10	-1	-3	2	.	.	.
Cc1nc2c(OCc3cc(Cl)cc(Cl)c3)cccn2c1N(C)C(=O)CCC1CCCC1	1	2	22	8	.	.	.
COc1cccc(OC)c1C(=O)N1CCN(C(=O)c2ccc(-c3ccccc3)cc2)CC1	-6	-4	78*	0	23	0	-14
COc1ccc([C@H]2CC(=O)C=C(c3ccc(Cl)c(Cl)c3)C2)cc1	2	2	80*	2	57*	0	8
Cc1cccc(C)c1N1C(=O)c2cccc([N+](=O)[O-])c2C1=O	0	-2	-9	-1	.	.	.
O=C(CN1CCN(c2ccccc2F)CC1)NC(=O)NCc1ccccc1	1	2	0	-1	.	.	.
O=C(CSc1ccc(F)cc1)N1CCC(c2nc3ccccc3s2)CC1	0	-2	46*	-4	15	-1	-16
Cc1cc2nc(-c3ccc(Cl)cc3)c(CC3CCCCC3)n2c(C)c1Br	5	.	-7	.	.	.	.
CCCOc1cc(C)c(S(=O)(=O)NC2CC(C)(C)NC(C)(C)C2)cc1C	-3	0	-16	23	.	.	.
COc1cc(/C=C(\C#N)C(=O)c2c(C)[nH]c3ccccc23)cc(OC)c1OC	2	1	45*	-5	35	3	7
O=C(/C=C/c1ccc(Cl)cc1Cl)N1CCN(c2ccc([N+](=O)[O-])c(N3CCOCC3)c2)CC1	0	-1	61*	10	15	1	7
O=C(c1cc2ccccc2o1)N1CCN(c2ccccc2Cl)CC1	7	1	86*	-1	67*	-1	-13
O=C(c1cnc(Cc2c[nH]c3ccccc23)c(I)c1)N1CCN(Cc2ccccc2)CC1	2	2	15	22	.	.	.
O=C(/C=C/c1ccc(Cl)cc1)N1CCN(c2ccc([N+](=O)[O-])c(N3CCOCC3)c2)CC1	4	-2	96*	6	88*	1	0
CC(C)(C)c1ccc(Cn2cnc(-c3ccc([N+](=O)[O-])cc3)c2)cc1	1	0	51*	6	23	1	6
CCCCCC(=O)N1C[C@@H](n2cc(C3CC3)nn2)[C@H](O)C[C@@H]1c1ccc(OC)cc1	-5	0	11	9	.	.	.
COC(=O)[C@@]12C[C@@H](CC(=O)NCC34CC5CC(CC(C5)C3)C4)C(=O)N(CCc3ccc(OC)c(OC)c3)C1=CCC(C)(C)C2	-3	.	25	.	.	.	.
CC(C)=CCC/C(C)=C/Cc1c(O)ccc(C(=O)/C=C/c2ccc(O)cc2)c1O	-10	8.6*	43*	7	49	1	3
COC(=O)[C@@]1(Cc2ccc(OC)cc2)[C@@H]2C(=CC(=O)[C@H]2CC(=O)C(=O)N2CCCC2)CN1C(=O)c1ccccc1	0	0	47*	2	61*	0	2
COc1ccc(NC(=O)c2ccc3c(c2)C(=O)N(Cc2cccnc2)C3=O)cc1	2	0	53*	5	23	2	6
O=C(/C=C1\OCc2cc(OCc3ccccc3)ccc21)OCc1ccccc1	-2	.	46*	.	32	-1	-15
O=C(NCc1ccccc1)c1cc(=O)nc2sc(-c3ccccc3)nn12	4	0	44*	15	26	-1	-9
O=c1nc2onnc2c(C=NO)[nH]1	2	-2	-17	4	.	.	.
OCC[C@@H]1C[C@H](O)[C@@H](O)[C@@]2(OCc3ccc(CO)cc32)O1	1	.	2	.	.	.	.
SMILES	HTR2A ag	MC4R barr agon	EBI2 antag	MC4R antag cAMP	EBI2 conf	EBI2 ag	bGal counter
Cc1cc(C)n(-c2ccc(C(=O)OCC(=O)Nc3ccccc3F)cc2)n1	-1	-6	-3	9	.	.	.
CN(C)c1ccc(S(=O)(=O)N2CCCCC2)cc1NC(=O)CCNC(=O)c1ccco1	0	-3	-10	22	.	.	.
CC(=O)Nc1cc(-c2ccccc2Cl)cn2c(-c3ccc(S(C)(=O)=O)cc3)cnc12	1	3	55*	23	25	2	3
COc1cc(NC(=O)c2noc3c2CCC3)c(OC)cc1Cl	0	3	5	1	.	.	.
O=C(Cc1cccs1)Nc1nnc(SCC(=O)NC2CCCCC2)s1	-2	-1	-8	-3	.	.	.
Cc1cc(OCC(=O)N(C)C2CCCCC2)cc(C)c1Cl	-3	2	79*	10	43	0	5
CSc1ccc(/C=N/NC(=O)CN2CCN(Cc3ccccc3Cl)CC2)cc1	-2	-1	61*	-2	46	1	6
CCN(CC)C(=O)C1CCN(C(=O)c2oc3ccc(C)cc3c2C)CC1	7	-1	80*	-2	57*	3	6
COc1ccccc1N(C)c1cc2c(c3c1ccn3C)C1CCC2O1 (configuration not stated)	0	.	-14	.	.	.	.
CCOC(=O)c1ccc(Nc2ncnc3nc[nH]c23)cc1	-4	0	13	4	.	.	.
CC[C@@]1(C(=O)OC)N[C@H](CN(C)C(=O)Nc2ccc(Cl)cc2)[C@@H]2C(=O)N(Cc3ccccc3)C(=O)[C@@H]21	0	1	0	7	.	.	.
COc1ccc(/C=C/C(=O)Nc2ccc(-n3nncc3-c3ccccc3)cc2)cc1OC	-2	1	61*	26	21	-1	-9
CCOC(=O)N1CCC(=NNC(=O)COc2ccc(OC)cc2)CC1	1	-2	-2	4	.	.	.
CCN1C(=S)N[C@@H](CCc2ccccc2)C(C(=O)OC)=C1C	-2	-1	3	3	.	.	.
Cc1ccc(N=C2NC(=O)/C(=C/c3cccnc3)S2)cc1C	-3	0	47*	15	34	0	6
O=C(/C=C/c1ccccc1)N1CCN(c2ccccn2)CC1	2	2	88*	6	74*	1	2
